The source of these data is ChEMBL document CHEMBL1150415 (J Med Chem, 2008).

Structures are written as SMILES. Active and inactive are the calls of the source. No cut-off for these calls is given here.

The test system of one data set is Blood. As to the kind of experiment: Inhibition of TXB2 production in Sprague-Dawley rat whole blood. Type of data set: functional, tissue-based. An outline of the steps: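 Rat whole blood stimulated with calcium ionophore A23187 at 5 µM, with thromboxane B2 measured. Each run gives the mean of triplicate assays, and values come from at least two runs.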
Data set [1] is described as follows: Inhibition of cytosolic phospholipase A2alpha by GLU micelle assay. An outline of the steps:
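Micellar assay with 7-hydroxycoumarinyl-γ-linolenate (GLU) substrate, presenting inhibitor and substrate to the enzyme in high-lipid micelles. Each run gives the mean of duplicate assays, and values come from at least two runs.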

The nature of data set [2]: Plasma clearance in Sprague-Dawley rat at 2 mg/kg, iv. Type of data set: ADME, organism-based. On the set-up: dose 2 mg/kg, route intravenous.
The test system of data set [3] is MC9. The data set can be described thus: Inhibition of PGF2alpha production in mouse MC9 cells. Type of data set: functional, cell-based.
In data set [4] the test system is Rattus norvegicus. The data set can be described thus: Inhibition of carrageenan-induced paw edema in Sprague-Dawley rat administered 2 hrs before carrageenan challenge at 10 mg/kg, po. The note with it: read-out: INH. On the technique in general: The carrageenan paw model is a standard test of acute inflammation.
Data set [5] concerns MC9. As to the kind of experiment: Inhibition of PGF2apha production in arachidonic acid-stimulated mouse MC9 cells. Type of data set: functional, cell-based.
For data set [6], the system named is MC9. As to the kind of experiment: Inhibition of leukotrienes production in mouse MC9 cells. Type of data set: functional, cell-based. The method in brief:
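Murine MC-9 mast cells stimulated through the IgE receptor to release arachidonic acid. Leukotriene production (5-LO pathway) was quantified.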

For data set [7], the system named is MC9. As to the kind of experiment: Inhibition of LTB4 production in mouse MC9 cells. Format: functional, cell-based.
Data set [8] concerns Rattus norvegicus. The data set can be described thus: Inhibition of PGE2 production in carrageenan-stimulated rat air pouch model at 2 mg/kg, ip after 6 hrs. Format: functional. The note with it: route intraperitoneal. The method in brief: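 Rats given an intraperitoneal dose. Carrageenan was injected into a preformed air pouch, contents were collected 6 h later, and PGE2 was quantified.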

Data set [9] concerns Rattus norvegicus. As to the kind of experiment: Inhibition of carrageenan-induced paw edema in Sprague-Dawley rat administered 2 hrs before carrageenan challenge at 25 mg/kg, po. Format: functional.
The subject of data set [10] is Rattus norvegicus. The data set can be described thus: Reduction in synovitis damage in Freund's adjuvant-induced arthritis Lewis rat model at 5 mg/kg, po for 11 days. Format: functional, organism-based. On the set-up: dose 5 mg/kg. An outline of the steps: (§1)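 Arthritis was induced in Lewis rats by intradermal complete Freund's adjuvant at the base of the tail. Oral treatment began on day 8, when mean clinical joint scores were 12, and continued for 11 days. Tarsal joints were taken at necropsy and lesions were scored histologically in blinded fashion.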

The nature of data set [11]: Plasma concentration in adjuvant-induced arthritis Lewis rat model at 5 mg/kg, po after 16 hrs. Type of data set: ADME, organism-based. On the set-up: dose 5 mg/kg, route oral.
The subject of data set [12] is Rattus norvegicus. As to the kind of experiment: Reduction in cartilage damage in Freund's adjuvant-induced arthritis Lewis rat model at 5 mg/kg, po for 11 days. On the set-up: dose 5 mg/kg. Format: functional, organism-based. An outline of the steps: as §1
The nature of data set [13]: Plasma concentration in adjuvant-induced arthritis Lewis rat model at 5 mg/kg, po after 4 hrs. Format: ADME, organism-based. Set-up: dose 5 mg/kg, route oral.

For the compound `O=C(O)c1ccc(S(=O)(=O)CCc2c(CCNS(=O)(=O)Cc3ccccc3)n(C(c3ccccc3)c3ccccc3)c3ccc(Cl)cc23)cc1`, the IC50 (in general, the concentration at which inhibition is half-maximal) with Blood was found to be 80 nM; in data set [1] it was 20 nM. In addition, the clearance (in general, the rate of elimination divided by the concentration) in data set [2] worked out at 54 mL/min/kg.
The like results for `O=C(O)c1ccc(S(=O)(=O)CCc2c(CCNS(=O)(=O)Cc3c(F)cccc3F)n(C(c3ccccc3)c3ccccc3)c3ccc(Cl)cc23)cc1` were, in that order, 150 nM, 20 nM and 186 mL/min/kg.
For the compound `O=C(O)c1ccc(CCCc2c(CCNS(=O)(=O)Cc3ccccc3Cl)n(C(c3ccccc3)c3ccccc3)c3ccc(Cl)cc23)cc1`, the IC50 in the data set with Blood was 30 nM; in data set [1], 20 nM. In addition, in [2], the clearance came out at 7 mL/min/kg.
In the case of `COc1ccc2cc([C@H](C)C(=O)O)ccc2c1` [NAPROXEN], the half-maximal inhibitory concentration (IC50) in the data set on MC9 [3] came to 200 nM; in the data set on MC9 [5], 330 nM. In addition, the inhibition in vivo at 10 mg/kg in the data set with Rattus norvegicus [4] is 50%.
As to `CC(c1cc2ccccc2s1)N(O)C(N)=O` (centres undefined) [ZILEUTON], in the data set on MC9 [6], the outcome was Active. Moreover, the half-maximal inhibitory concentration (IC50) in the data set on MC9 [7] is 550 nM.
Take `O=C(O)CCc1ccc(S(=O)(=O)CCc2c(CCNS(=O)(=O)Cc3ccccc3Cl)n(C(c3ccccc3)c3ccccc3)c3ccc(Cl)cc23)cc1`: the IC50 with Blood worked out at 20 nM; in [1], 10 nM. The clearance in data set [2] is 63 mL/min/kg.
On the same counts, the results for `Cc1cccc(C)c1CS(=O)(=O)NCCc1c(CCOc2ccc(C(=O)O)cc2)c2cc(Cl)ccc2n1C(c1ccccc1)c1ccccc1` are 30 nM, 30 nM and 13 mL/min/kg.
Take `Cc1ccccc1CS(=O)(=O)NCCc1c(CCCc2ccc(C(=O)O)cc2)c2cc(Cl)ccc2n1C(c1ccccc1)c1ccccc1`: the 50% inhibitory concentration (IC50) in the data set on Blood was 20 nM; in [1], 30 nM. The compound further gave a clearance in data set [2] of 6 mL/min/kg.
The like results for `O=C(O)c1ccc(OCCc2c(CCNS(=O)(=O)Cc3c(F)cccc3F)n(C(c3ccccc3)c3ccccc3)c3ccc(Cl)cc23)cc1` were, in that order, 80 nM, 180 nM and 32 mL/min/kg.
Regarding `O=C(O)CCc1ccc(S(=O)(=O)CCc2c(CCNS(=O)(=O)Cc3ccc(Cl)c(Cl)c3)n(C(c3ccccc3)c3ccccc3)c3ccc(Cl)cc23)cc1`, the IC50 (in the data set on Blood; in data set [1]) was 40 nM each time. The same compound showed a clearance in [2] of 10 mL/min/kg.
As for `O=C(O)c1ccc(S(=O)(=O)CCc2c(CCNS(=O)(=O)Cc3ccc(Cl)c(Cl)c3)n(C(c3ccccc3)c3ccccc3)c3ccc(Cl)cc23)cc1`, the figures for the IC50 (with Blood; in data set [1]) were 150 nM and 20 nM, respectively. Also, the clearance in data set [2] came to 19 mL/min/kg.
On the same counts, the results for `Cc1cccc(C)c1CS(=O)(=O)NCCc1c(CCS(=O)(=O)c2ccc(C(=O)O)cc2)c2cc(Cl)ccc2n1C(c1ccccc1)c1ccccc1` are 70 nM, 4 nM and 25 mL/min/kg.
Regarding `O=C(O)c1ccc(OCCc2c(CCNS(=O)(=O)Cc3ccccc3[N+](=O)[O-])n(C(c3ccccc3)c3ccccc3)c3ccc(Cl)cc23)cc1`, the IC50 with Blood was determined as 30 nM; in data set [1], 85 nM.
The like results for `O=C(O)c1ccc(OCCc2c(CCNS(=O)(=O)Cc3ccncc3)n(C(c3ccccc3)c3ccccc3)c3ccc(Cl)cc23)cc1` were, in that order, 340 nM and 180 nM.
On the same counts, the results for `O=C(O)CCc1ccc(S(=O)(=O)CCc2c(CCNS(=O)(=O)Cc3c(F)cccc3F)n(C(c3ccccc3)c3ccccc3)c3ccc(Cl)cc23)cc1` are 20 nM and 70 nM.
As for `Cc1ccc(-c2cc(C(F)(F)F)nn2-c2ccc(S(N)(=O)=O)cc2)cc1` [CELECOXIB], the IC50 in the data set with MC9 [3] amounted to 400 nM; with MC9 [5], 300 nM. In the data set with Rattus norvegicus [8], this compound had an inhibition in vivo at 2 mg/kg of 90%. Further, in the data set with Rattus norvegicus [9], the inhibition in vivo at 25 mg/kg worked out at 37%. Further, the outcome with Rattus norvegicus [10] and in the data set on Rattus norvegicus [12] was Active. Also, the concentration at 16 h in data set [11] came to 129 ng/mL. Moreover, the concentration at 4 h in data set [13] was determined as 1130 ng/mL.
In the case of `O=C(O)c1ccc(OCCc2c(CCNS(=O)(=O)Cc3ccccc3Cl)n(C(c3ccccc3)c3ccccc3)c3ccc(Cl)cc23)cc1`, the IC50 (with Blood; in [1]) was 50 nM throughout.
In the case of `O=C(O)CCc1ccc(S(=O)(=O)CCc2c(CCNS(=O)(=O)Cc3ccccc3)n(C(c3ccccc3)c3ccccc3)c3ccc(Cl)cc23)cc1`, the IC50 in the data set on Blood came out at 20 nM; in data set [1], 30 nM. The compound further yielded a clearance in [2] of 150 mL/min/kg.
